Measurements: ChEMBL document CHEMBL1128321, “Piperazinylalkyl heterocycles as potential antipsychotic agents” (J Med Chem, 1995)

Legend:
[1] = target: T1, 5-hydroxytryptamine receptor 1A (Rattus norvegicus, UniProt P19327); test: Binding affinity was determined against 5-hydroxytryptamine 1A receptor using […]
T1 sequence (P19327 whole entry): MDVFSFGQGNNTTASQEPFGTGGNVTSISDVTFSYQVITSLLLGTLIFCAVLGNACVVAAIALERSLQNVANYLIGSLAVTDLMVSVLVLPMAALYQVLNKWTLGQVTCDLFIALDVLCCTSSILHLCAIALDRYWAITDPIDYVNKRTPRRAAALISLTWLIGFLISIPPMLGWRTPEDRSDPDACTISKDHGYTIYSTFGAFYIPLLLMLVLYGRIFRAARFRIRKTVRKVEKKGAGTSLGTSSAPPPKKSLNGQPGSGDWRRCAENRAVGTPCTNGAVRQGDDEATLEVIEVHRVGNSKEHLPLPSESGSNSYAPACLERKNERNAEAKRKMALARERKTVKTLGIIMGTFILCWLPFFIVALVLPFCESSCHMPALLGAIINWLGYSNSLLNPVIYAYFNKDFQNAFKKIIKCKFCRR

Rattus norvegicus [2] = test: Conditioned avoidance response activity was determined by the ability to block the conditioned avoidance of a foot shock at 5 mg/kg(ip); type: functional
Outline: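 Male Fischer 344 rats (300–500 g) trained on a discrete-trial single-lever task, pressing the lever to avoid an impending shock; block of responding read at time of peak effect. Escape loss = percent of animals failing to escape the shock; >20% escape loss with CAR inhibition taken as potential for sedation.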

Rattus norvegicus [3] = test: Percentage of animals failing to escape shock was measured, affording a rough index for nonspecific sedation at 5 mg/kg(ip)
[4] = Stability half-life at pH-2; type: physicochemical
Outline: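 Half-life measured in solution at pH 2, about 3 × 10⁻³ M compound in citric acid–phosphate buffer at 22 °C.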

Row | Compound | Ki [1] [nM] | half-life [4] [h] | inhibition in vivo at 5 mg/kg (Rattus norvegicus [2]) [%] | Esc loss (Rattus norvegicus [3]) [%]
1 | COc1ccccc1N1CCN(Cc2ccc(CNC(C)=O)n2C)CC1.O=C(O)CCC(=O)O |  |  | 14 | 3
2 | COc1ccccc1N1CCN(Cc2ccc(CN(Cc3ccccc3)C(=O)c3ccccc3)n2C)CC1.O=C(O)CCC(=O)O |  |  | 8 | 0
3 | CC(C)Oc1ccccc1N1CCN(Cc2ccc(CN(C)S(C)(=O)=O)n2C)CC1.O=C(O)CCC(=O)O |  | 3.7 | 8 | 0
4 | COc1ccccc1N1CCN(Cc2ccc(CN(Cc3ccccc3)C(C)=O)n2C)CC1.O=C(O)CCC(=O)O |  |  | 3 | 0
5 | CC(C)Oc1ccccc1N1CCN(Cc2ccc(CN(C(=O)C(C)C)C(C)C)n2C)CC1.O=C(O)CCC(=O)O | 1.9 |  | 0 | 0
6 | CCCCC(=O)N(C)Cc1ccc(CN2CCN(c3ccccc3OC(C)C)CC2)n1C.O=C(O)CCC(=O)O | 0.25 |  | 4 | 0
7 | CC(C)Oc1ccccc1N1CCN(Cc2ccc(C(=O)N3CCCCC3)s2)CC1.O=C(O)CCC(=O)O | 4.2 |  | 56 | 18
8 | COc1ccccc1N1CCN(Cc2ccc(CN(C(=O)C3CCCCC3)C(C)C)n2C)CC1.O=C(O)CCC(=O)O | 11 |  | 36 | 26
9 | CC(C)Oc1ccccc1N1CCN(CC2CC(CN3CCCCC3=O)=NO2)CC1 (stereo unspecified) | 10 |  | 69 | 20
10 | CC(C)Oc1ccccc1N1CCN(Cc2cc(CO)no2)CC1 |  | 57.7 | 29 | 1
11 | COc1ccccc1N1CCN(Cc2ccc(CN(C(C)C)S(C)(=O)=O)n2C)CC1 |  |  | 1 | 0
12 | CC(C)Oc1ccccc1N1CCN(Cc2ccc(CCN3CCCCC3=O)n2C)CC1.Cl |  | < 0.217 | 77 | 27
13 | Cl.O=C(c1ccc(CN2CCN(c3cccc4ccoc34)CC2)s1)N1CCCCC1 | 0.63 |  | 3 | 0
14 | CC(C)Oc1ccccc1N1CCN(Cc2cc(C(=O)N3CCCCCC3)cs2)CC1.Cl | 0.41 |  | 45 | 4
15 | CC(C)Oc1ccccc1N1CCN(Cc2cccc(C(=O)N3CCCCC3)c2)CC1 [MAZAPERTINE] |  |  | 98 | 

Further lines, with some results ahead:

Row | Ki [1] [nM] | half-life [4] [h] | Compound | inhibition in vivo at 5 mg/kg (Rattus norvegicus [2]) [%] | Esc loss (Rattus norvegicus [3]) [%]
16 | 16 |  | COc1ccccc1N1CCN(Cc2ccc(CN(C(C)=O)C(C)C)n2C)CC1.O=C(O)CCC(=O)O | 8 | 0
17 | 25 |  | COc1ccccc1N1CCN(CCc2ccc(C(=O)C(=O)N3CCCCC3)n2C)CC1.O=C(O)CCC(=O)O | 45 | 26
18 | 4.5 |  | CCCCC(=O)N(C)Cc1ccc(CN2CCN(c3ccccc3OC)CC2)n1C.O=C(O)CCC(=O)O | 2 | 1
19 | 39 |  | COc1ccccc1N1CCN(Cc2ccc(CN(C)C(C)=O)n2C)CC1.O=C(O)CCC(=O)O | 52 | 2
20 | 4.7 |  | CC(C)Oc1ccccc1N1CCN(Cc2ccc(CN(C(=O)C3CCCCC3)C(C)C)n2C)CC1.O=C(O)CCC(=O)O | 13 | 0
21 | 0.07 |  | O=C(O)CCC(=O)O.O=C1CCCCN1Cc1ccc(CN2CCN(c3cccc4ccoc34)CC2)s1 | 63 | 5
22 | 3.2 |  | CC(C)Oc1ccccc1N1CCN(Cc2ccc(C(=O)N3CCCCCC3)s2)CC1.Cl | 8 | 3
23 | 2.5 |  | CC(C)Oc1ccccc1N1CCN(Cc2cc(C(=O)N3CCCCC3)cs2)CC1.Cl | 72 | 34
24 | 3.1 |  | CC(C)Oc1ccccc1N1CCN(Cc2ccc(CN3CCCCC3=O)s2)CC1.Cl | 58 | 3
